High-throughput results from PubChem.
Most compounds without a hit are left out; they make up all but 4.3% or so of the library.
SDO1 yeast rescue – restores growth of sdo1-depleted yeast; S. cerevisiae sdo1-depleted JHY4D growth rescue, OD600 30 h; stronger effect = higher value; pdr5 snq2 efflux-pump mutant strain; z-score at 10 µM; 140,000 compounds, 0.21% hits; AID 817;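 active = z-score above 3 at both the 24 hr and the 30 hr optical density reads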;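 note: z-score against mean and SD of all compound wells on the same plate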
NF-kB expr up – raises NF-kB expression in human neuronal cells | NF-kB reporter expression; stronger effect = higher value | AID 1239 | fold change at 12.5 µM | 190,000 compounds, 1.6% hits; in the data active = fold change above about 3.3
FLuc inhib CS – counter-screen for luciferase assay inhibitors: firefly luciferase inhibition. AID 1006. ATPLite firefly luciferase biochemical luminescence, 10 min. P08659. 200,000 compounds, 1.5% hits. inhibition, % at 10 µM;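 active = inhibition above about 50% when tested at 10 µM, limit read from the data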
Target sequence (P08659 whole entry, looked up): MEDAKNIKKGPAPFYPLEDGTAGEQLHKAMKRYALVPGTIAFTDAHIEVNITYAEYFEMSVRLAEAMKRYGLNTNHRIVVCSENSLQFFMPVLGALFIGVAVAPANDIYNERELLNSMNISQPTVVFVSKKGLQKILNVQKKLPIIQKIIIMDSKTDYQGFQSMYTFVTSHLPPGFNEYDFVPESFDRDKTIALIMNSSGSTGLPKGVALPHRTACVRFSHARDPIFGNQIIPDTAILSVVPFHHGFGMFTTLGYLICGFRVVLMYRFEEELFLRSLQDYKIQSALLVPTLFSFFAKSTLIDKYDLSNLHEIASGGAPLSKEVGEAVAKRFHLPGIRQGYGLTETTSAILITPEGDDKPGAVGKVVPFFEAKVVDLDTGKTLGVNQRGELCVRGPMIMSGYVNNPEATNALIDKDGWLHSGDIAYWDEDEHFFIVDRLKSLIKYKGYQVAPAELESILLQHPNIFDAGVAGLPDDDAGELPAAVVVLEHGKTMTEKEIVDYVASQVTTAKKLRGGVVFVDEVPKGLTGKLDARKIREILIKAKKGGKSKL
STAT1 activator – activators of IFN-gamma induced STAT1 signaling. NIH 3T3 STAT1-luciferase reporter, luminescence; 100% = IFN-gamma alone, no compound. activation (% of control), % at 5.5 µM. 200,000 compounds, 2.6% hits;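 active = activation above the screen-wide mean activation plus 3 SD, cut at about 130% in these data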;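 note: raw ratio to IFN-gamma control signal so 100% means no change and 0% no light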
FLuc stim CS – firefly luciferase counter-screen for stimulation assays. 200,000 tested, under 10 active. ATPlite luciferase biochemical, luminescence, 10 min; 0 = ATP-free wells, 1 = DMSO control. AID 1027. activation factor at 10 µM;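 active = luciferase activation factor, scaled between plate controls, of at least 2 with compound at 10 µM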
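Assay system: Luciferase/luciferin detection reagent, cell-free biochemical luciferase assay / Also added: ATP substrate / Schedule: 10 min at ambient temperature / Measured by: luminescence measurement of luciferase light output / Benchmarks: low control with PBS replacing ATP, high control enzyme plus ATP without compound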
APP 5'UTR act – activates APP 5'UTR luciferase reporter | SH-SY5Y APP 5'UTR luciferase reporter, luminescence; zero percent = DMSO vehicle wells | activation, % at 2 µM | 190,000 compounds, 1% hits | AID 1276;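 active = activation above a set limit, based on mean plus 3 SD of controls, cut at about 140% in these data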
Active calls of the source: *; / = no result shown.

SMILES	SDO1 yeast rescue	NF-kB expr up	FLuc inhib CS	STAT1 activator	FLuc stim CS	APP 5'UTR act
Cc1ccc(C2=NN3C(C(=O)c4ccccc4)Oc4ccccc4C3C2)cc1 (stereo unspecified)	-0.74	1.1	-9	99	1.1	20
CCOC(=O)CNC(=O)N1CCCC(C(=O)c2ccccc2SC)C1 (stereo unspecified)	/	0.99	-1	93	1	-7
N/C(=N\OC(=O)c1ccccc1[N+](=O)[O-])c1ccccn1	/	3.9*	69*	94	0.3	104
Cc1cc2nccc(-c3ccccn3)n2n1	/	1.2	-3	106	1	5
COc1cccc(-c2nn(-c3ccccc3)cc2CO)c1	-0.2	1.7	0	144*	1	23
Cc1c(NC(=S)NC(NC(=O)C(C)C)C(Cl)(Cl)Cl)c(=O)n(-c2ccccc2)n1C (stereo unspecified)	1	0.92	-3	92	1	-3
CC(=O)N(C)c1ccc(NC(=O)Nc2ccccc2C)cc1	/	1.5	54*	126	0.5	39
Cc1ccc(-c2csc(NC(=O)C3=COCCO3)n2)cc1	0.28	2.2	3	136*	1	73
Cc1ccc(S(=O)(=O)N(C)C)cc1NC(=O)[C@H](Cc1ccccc1)N1C(=O)c2ccccc2C1=O	-0.3	1.3	-5	99	1.1	-11
Cc1ccc(NC(=S)N2CCN(C3CCCCC3)CC2)cc1	-0.07	1.5	-4	106	1	7
Cc1ccc(C(=O)Nc2nnc(C3CCCCC3)s2)o1	0.16	3.8*	52*	115	0.5	113
CCN(CC)S(=O)(=O)c1ccc(N=Nc2c(C)[nH]n(C(N)=S)c2=O)cc1	-0.84	1.7	38	116	0.6	22
Oc1ccc(Cl)cc1CNc1ccc(Br)cn1	-2	4.9*	-3	103	1	59
N/C(=N\OC(=O)c1cccnc1)c1ccccc1Cl	/	1.6	40	131*	0.6	12
C=CCn1c(COc2cccc(C)c2)nnc1SCC(=O)c1c[nH]c2c(CC)cccc12	-0.43	0.9	-4	105	1	-3
O=C(Nc1nc2ccccc2[nH]1)c1cccs1	/	3.8*	69*	123	0.3	166*
Fc1ccc(Nc2nc(-c3cccnc3)cs2)cc1	/	3.6*	26	136*	0.7	106
CCOC(=O)c1cc(-c2ccc3c(c2)OCCO3)n[nH]1	/	4.5*	60*	103	0.4	113
COc1ccccc1NS(=O)(=O)c1cccc(NC(=O)c2cc3ccccc3oc2=O)c1	/	2.8	7	140*	0.9	97
O=C(Nc1ccc2c(c1)OCCO2)c1ccc2nccnc2c1	/	/	80*	125	0.2	165*
Brc1ccc(-c2csc(-c3c[nH]c4ccccc34)n2)cc1	-1.1	1.8	-2	119	1	38
Cc1ccccc1OCCn1cnc2c(N)ncnc21	0.94	1.6	1	129*	1	2
Cc1nn2c(-c3ccc(Cl)cc3)nnc2s1	0.5	1.6	-5	106	1	55
COc1ccc(C2Nc3ccccc3C(=O)N2O)cc1CN1CCOCC1 (stereo unspecified)	-0.03	1.1	-7	102	1.1	21
CN=c1scc(-c2ccccc2Br)n1/N=C/c1ccc[nH]1	/	1.2	54*	84	0.5	174*
SMILES	SDO1 yeast rescue	NF-kB expr up	FLuc inhib CS	STAT1 activator	FLuc stim CS	APP 5'UTR act
COc1ccc(-c2cc(-c3cc(OC)ccc3O)[nH]n2)cc1	-3	2.8	17	114	0.8	98
COc1ccccc1/C=C(\NC(=O)c1ccc(OC)c(OC)c1)C(=O)Nc1cccc([N+](=O)[O-])c1	-0.04	1.1	-7	97	1.1	5
C(=N\Nc1nc2ccccc2s1)/c1ccco1	-0.95	5.5*	62*	144*	0.4	203*
O=C(NCCN1CCOCC1)c1cc(-c2cccs2)on1	-0.74	5.8*	-2	116	1	20
Cc1nn(C)c(C)c1/C=C/C(=O)c1ccccc1	0.76	2.1	14	104	0.9	51
CCCCCCSc1nsc(NC(C)=O)n1	-0.27	2.6	-9	130*	1.1	26
CN(C=O)CP(=O)(O)CN1CCCCC1	1.5	0.85	-1	99	1	-8
O=C1C(=Cc2cccs2)C(=O)c2ccccc21	0.23	1.2	53*	105	0.5	3
COc1ccc(C(=O)O/N=C(\N)c2ccncc2)cc1OC	0	1.2	-2	109	1	7
COc1ccc(-c2ccc(SCC(=O)Nc3nnc(C)s3)nn2)cc1	/	1.9	64*	120	0.4	5
